How the values were obtained:
[1] = system: Rattus norvegicus; assay: Analgesic activity in rat incision model of post-operative pain assessed as reduction in paw withdrawal latency at 10 umol/kg, ip administered 90 mins post-surgical incision measured after 30 mins; type: functional; design: scale not given: the % may be the effect or the level left
[2] = system: Rattus norvegicus; assay: Analgesic activity in rat chronic constriction injury model of neuropathic pain assessed as reduction in mechanical allodynia at 3 umol/kg, ip administered 2 weeks post-surgery measured after 30 mins; type: functional; design: scale not given: the % may be the effect or the level left
[3] = Cmax in rat at 10 umol/kg, po; type: ADME, organism-based; design: dose 10 umol/kg, route oral; details: in vivo
[4] = system: Rattus norvegicus; assay: Analgesic activity in rat spinal nerve ligation model of neuropathic pain assessed as […] at 30 umol/kg, ip administered 2 weeks post-surgery measured after 30 mins; type: functional; design: scale not given: the % may be the effect or the level left
In short: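 Rat spinal nerve ligation (Chung) neuropathic pain model. Dosing was intraperitoneal, two weeks after surgery and 30 min before testing. Read-out was mechanical allodynia (paw withdrawal threshold), given as a dose–response.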

[5] = Tmax in rat at 10 umol/kg, po; type: ADME, organism-based; details: in vivo
[6] = system: Rattus norvegicus; assay: Analgesic activity in ip dosed rat chronic constriction injury model of neuropathic pain assessed as reduction in mechanical allodynia administered 2 weeks post-surgery measured after 30 mins; type: functional, organism-based
[7] = Oral bioavailability in rat at 10 umol/kg, ip; type: ADME, organism-based; details: in vivo, intraperitoneal
[8] = target: T1, Cannabinoid receptor 1 (Rattus norvegicus, UniProt P20272); assay: Displacement of [3H]CP-55940 from rat recombinant CB1 receptor expressed in CHO cells after 90 mins; type: cell-based
In short: (§1)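 Competitive binding: [³H]CP-55,940 displaced from membranes of HEK 293 cells stably transfected with human or rat CB₂, or CHO cells stably transfected with human or rat CB₁. Reported as pKi. Determinations >2 (duplicate of duplicate).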

[9] = Half life in rat at 3 umol/kg, iv; type: ADME, organism-based; details: in vivo
[10] = Tmax in rat at 10 umol/kg, ip; type: ADME, organism-based; details: in vivo
[11] = system: Rattus norvegicus; assay: Analgesic activity in rat complete Freund's adjuvant model of chronic inflammatory pain assessed as latency in paw withdrawal at 30 umol/kg, po administered 48 hrs after CFA-challenge measured after 60 mins; type: functional
[12] = system: Rattus norvegicus; assay: Analgesic activity in rat complete Freund's adjuvant model of chronic inflammatory pain assessed as reduction in thermal hyperalgesia at 10 umol/kg, ip co-administered with CB2 antagonist SR144528; type: functional; design: scale not given: the % may be the effect or the level left
In short: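 Rat CFA inflammatory pain model. Read-out was thermal hyperalgesia in the CFA-injected right paw, with the left paw as control. Test compound and the CB₂ antagonist SR-144528 (10 µmol/kg ip) were given alone and combined, with vehicle controls.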

[13] = target: T2, Cannabinoid receptor 2 (Rattus norvegicus, UniProt Q9QZN9); assay: Agonist activity at rat recombinant CB2 receptor expressed in HEK293 cells co-expressing chimeric Gaq/o protein by FLIPR assay by FLIPR assay; type: functional, cell-based
T2 sequence (Q9QZN9 whole entry): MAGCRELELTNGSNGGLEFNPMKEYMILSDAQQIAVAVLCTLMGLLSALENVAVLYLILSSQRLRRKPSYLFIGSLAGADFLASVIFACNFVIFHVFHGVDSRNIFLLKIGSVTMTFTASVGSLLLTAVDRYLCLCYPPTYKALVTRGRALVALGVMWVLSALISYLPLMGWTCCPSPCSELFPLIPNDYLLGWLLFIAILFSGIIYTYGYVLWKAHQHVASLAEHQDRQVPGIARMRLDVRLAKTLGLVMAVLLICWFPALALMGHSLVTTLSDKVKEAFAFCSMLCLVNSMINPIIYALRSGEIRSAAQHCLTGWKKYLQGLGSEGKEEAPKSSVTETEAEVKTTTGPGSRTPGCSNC
In short: (§2)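 FLIPR functional assay in HEK 293 cells stably co-expressing chimeric Gαq/o protein and the CB receptor. Net peak evoked response was compared with the peak response to CP-55,940.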

[14] = target: T3, Cannabinoid receptor 2 (Homo sapiens, UniProt P34972); assay: Agonist activity at human recombinant CB2 receptor expressed in HEK293 cells co-expressing chimeric Gaq/o protein by FLIPR assay; type: functional, cell-based; in short: as §2
[15] = target: T3, Cannabinoid receptor 2; assay: Agonist activity at human recombinant CB2 receptor expressed in HEK293 cells assessed as inhibition of forskolin-induced cAMP production after 20 mins by ELISA; type: functional, cell-based
In short: (§3)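 cAMP assay in HEK 293 cells stably expressing the relevant CB receptor, with a fixed concentration of forskolin. cAMP was quantified by ELISA. Activation is given as percent of the CP-55,940 control response.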

[16] = system: Rattus norvegicus; assay: Analgesic activity in rat chronic constriction injury model of neuropathic pain assessed as reduction in mechanical allodynia at 10 umol/kg, ip administered 2 weeks post-surgery measured after 30 mins; type: functional; design: scale not given: the % may be the effect or the level left
[17] = Plasma protein binding in human; type: ADME, cell-free; details: read-out: PPB (converted)
[18] = Half life in rat at 10 umol/kg, po; type: ADME, organism-based; details: in vivo
[19] = AUC in rat at 10 umol/kg, po; type: ADME, organism-based; details: plasma
[20] = system: Rattus norvegicus; assay: Analgesic activity in po dosed rat complete Freund's adjuvant model of chronic inflammatory pain assessed as latency in paw withdrawal administered 48 hrs after CFA-challenge measured after 60 mins; type: functional, organism-based
[21] = system: Rattus norvegicus; assay: Analgesic activity in rat incision model of post-operative pain assessed as reduction in paw withdrawal latency at 3 umol/kg, ip administered 90 mins post-surgical incision measured after 30 mins; type: functional; design: scale not given: the % may be the effect or the level left
[22] = system: Rattus norvegicus; assay: Analgesic activity in rat complete Freund's adjuvant model of chronic inflammatory pain assessed as reduction in thermal hyperalgesia at 10 umol/kg, ip administered 48 hrs after CFA-challenge measured after 60 mins; type: functional; design: scale not given: the % may be the effect or the level left
[23] = system: Rattus norvegicus; assay: Neurotoxicity in rat assessed as decrease in spontaneous locomotory activity at 10 umol/kg, ip after 30 mins; type: toxicity, organism-based; design: scale not given: the % may be the effect or the level left; details: in vivo, 0.5 h
In short: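 Spontaneous horizontal locomotor activity in rats. Compound was given intraperitoneally 30 min before testing.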

[24] = target: T1, Cannabinoid receptor 1; assay: Agonist activity at rat recombinant CB1 receptor expressed in HEK293 cells assessed as inhibition of forskolin-induced cAMP production after 20 mins by ELISA; type: functional, cell-based; in short: as §3
[25] = Oral bioavailability in rat at 10 umol/kg; type: ADME, organism-based; details: in vivo
[26] = target: T3, Cannabinoid receptor 2; assay: Displacement of [3H]CP-55940 from human recombinant CB2 receptor expressed in HEK293 cells after 90 mins; type: cell-based; in short: as §1

T3 sequence (P34972 whole entry): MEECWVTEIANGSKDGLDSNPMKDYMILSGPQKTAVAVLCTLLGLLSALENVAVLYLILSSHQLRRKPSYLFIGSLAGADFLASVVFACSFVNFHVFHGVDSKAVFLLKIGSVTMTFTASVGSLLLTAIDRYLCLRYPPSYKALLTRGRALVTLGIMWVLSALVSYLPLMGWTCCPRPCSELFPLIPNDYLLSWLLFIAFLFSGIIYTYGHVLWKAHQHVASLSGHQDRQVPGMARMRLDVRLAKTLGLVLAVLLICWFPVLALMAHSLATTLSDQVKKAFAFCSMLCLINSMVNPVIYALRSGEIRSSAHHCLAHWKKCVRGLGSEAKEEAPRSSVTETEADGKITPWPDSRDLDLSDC
T1 sequence (P20272 whole entry): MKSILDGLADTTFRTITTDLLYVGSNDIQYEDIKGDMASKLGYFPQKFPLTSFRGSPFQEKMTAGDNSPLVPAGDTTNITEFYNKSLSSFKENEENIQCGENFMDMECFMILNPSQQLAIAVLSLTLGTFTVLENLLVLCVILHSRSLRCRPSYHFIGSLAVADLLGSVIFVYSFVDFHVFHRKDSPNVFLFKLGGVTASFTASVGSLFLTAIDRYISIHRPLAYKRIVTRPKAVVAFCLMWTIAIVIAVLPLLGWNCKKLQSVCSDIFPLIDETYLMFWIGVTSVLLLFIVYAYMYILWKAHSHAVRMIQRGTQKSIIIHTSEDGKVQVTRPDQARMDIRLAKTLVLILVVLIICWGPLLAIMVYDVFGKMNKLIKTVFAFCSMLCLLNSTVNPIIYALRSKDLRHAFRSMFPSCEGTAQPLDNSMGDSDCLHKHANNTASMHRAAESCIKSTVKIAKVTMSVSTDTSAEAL

## CCCNC(=O)c1c(NC(=O)C23CC4CC(CC2C4)C3)sc2c1CCOC2
[1]
  Activity: 45%
[2]
  Activity: 22%
[3]
  Cmax: 39 ng/mL
[4]
  Activity: 60%
[5]
  Tmax: 1.2 h
[6]
  Activity: Dose-dependent effect
[7]
  bioavailability: 96%
[8]
  Ki: 302 nM
[9]
  half-life: 1.5 h
[10]
  Tmax: 0.6 h
[11]
  Activity: 24%
[12]
  Activity: 24%
[13]
  IC50: 1550 nM
[14]
  IC50: 70.8 nM
[15]
  IC50: 1.95 nM
[16]
  Activity: 55%
[17]
  fraction unbound: 0.02
[18]
  half-life: 1.6 h
[19]
  AUC: 123 ng·h/mL
[20]
  Activity: Dose-dependent effect
[21]
  Activity: 21%
[22]
  Activity: 74%
[23]
  Activity: 18%
[24]
  IC50: 1410 nM
[25]
  bioavailability: 11%
[26]
  Ki: 20.9 nM

From ChEMBL document CHEMBL2010740, “Synthesis and evaluation of 2-amido-3-carboxamide thiophene CB₂ receptor agonists for pain management” (Bioorg Med Chem Lett, 2012)
